The full list was thinned out, with hits kept by preference.
S1P4 agonist: activates the human S1P4 receptor; O95977; S1P4-expressing cell line, agonist reporter assay; activation, % at 4.98 µM; 220,000 tested, 0.35% active; AID 1509; in the data active means activation above about 11%;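 further: 0% = DMSO vehicle and 100% = reference agonist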
Target sequence (O95977 whole entry, looked up): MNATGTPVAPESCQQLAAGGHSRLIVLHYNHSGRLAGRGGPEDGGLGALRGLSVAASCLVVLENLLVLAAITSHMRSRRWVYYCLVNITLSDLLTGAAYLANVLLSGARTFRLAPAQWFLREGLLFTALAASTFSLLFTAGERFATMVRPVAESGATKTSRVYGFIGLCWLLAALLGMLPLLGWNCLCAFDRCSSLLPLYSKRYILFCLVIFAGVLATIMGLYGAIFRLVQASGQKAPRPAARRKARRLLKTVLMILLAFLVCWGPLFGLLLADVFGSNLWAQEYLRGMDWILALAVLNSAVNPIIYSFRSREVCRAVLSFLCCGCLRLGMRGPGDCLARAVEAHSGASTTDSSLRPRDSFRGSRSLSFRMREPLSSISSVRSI
L major viab: Leishmania major promastigote growth inhibition; Leishmania major promastigotes, resazurin fluorescence viability; inhibition, % at 10 µM; 200,000 tested, 9% active; AID 1063; in the data active means inhibition above about 50%;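 further: promastigotes grown with compound for 44 hours at 28 °C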
S1P4 antag: blocks the human S1P4 receptor | S1P4-expressing cells, antagonist mode, reporter read-out | inhibition, % at 4.98 µM | 220,000 tested, 0.26% active; in the data active means inhibition above about 29%;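 further: 0% = wells stimulated with agonist and 100% = vehicle wells without agonist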
S1P3 antag: S1P3 (human) receptor antagonism; CHO S1P3 NFAT-BLA reporter, FRET fluorescence, antagonist mode; 170,000 tested, 0.27% active; inhibition, % at 4.98 µM; Q99500;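 active means inhibition above the plate cutoff, the mean inhibition of test wells on that plate plus 3 SD, cut at about 28% in these data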;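 further: cells challenged with S1P at its EC80 of 0.8 µM; blue over green emission ratio from cleaved BLA substrate after 4 h stimulation; 0% = S1P-stimulated wells and 100% = unstimulated DMSO-only wells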
Mdm2 ligase inh: inhibitors of human Mdm2 E3 ubiquitin ligase; Q00987; AID 1230; 210,000 tested, 0.11% active; signal enhancement, % at 5 µM; cell-based MDM2 ubiquitination luciferase reporter, 2 h; 0 = plate control, 100 = twice control, blank-subtracted;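 active means signal enhancement of 30% or more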;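 further: luminescence tracks abundance of the self-degrading MDM2-luciferase fusion protein; higher signal means inhibition of MDM2 E3 ligase activity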
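Assay system: stable mammalian line carrying autodegrading MDM2–luciferase fusion reporter; amount: 2000 cells seeded into each well; buffer or medium: DMEM; benchmarks: plate control and blank wells; signal: luciferase luminescence; timing: 2 h compound exposure at 37 °C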
Numbers without * were called inactive; / = no result given.

SMILES | S1P4 agonist | L major viab | S1P4 antag | S1P3 antag | Mdm2 ligase inh
COc1cc(CC(=O)OCC(=O)Nc2cc([N+](=O)[O-])ccc2Cl)cc(OC)c1OC | 0.3 | -4.5 | -1.9 | -0.5 | 0.0
O=C(c1ccc(F)cc1)N1CCCC(c2ccccc2)C1 (stereo not given) | 0.4 | -8.1 | -12.2 | -7.2 | -4.9
CCn1ncc(Br)c1C(=O)N(C)C12CC3CC(CC(C3)C1)C2 | 0.5 | 51.3* | -11.5 | 15.0 | -10.6
c1cncc(-c2nc3c4ccccc4nc(N4CCC(N5CCCCC5)CC4)n3n2)c1 | / | / | / | -36.3 | /
CCCOc1cc(C)c(S(=O)(=O)NC2CC(C)(C)NC(C)(C)C2)cc1C | -3.3 | 97.2* | 12.8 | 0.1 | -6.1
CS(=O)(=O)N1CCC(C(=O)NCc2ccc3c(c2)OCO3)CC1 | 1.2 | -6.0 | -0.6 | 7.1 | -5.4
CC(C)(C)NC(=O)CN(C(=O)C(=O)Nc1ccc2c(c1)OCCO2)C(C)(C)C | 1.2 | 0.0 | 8.8 | -19.5 | -11.5
CCNC(=S)NNC(=O)c1cc(-c2cccc(C)c2)nc2ccccc12 | 0.3 | 95.0* | -16.9 | / | -48.9
CCOCCCNC(=O)C(NC(=O)c1ccc(NC(C)=O)cc1)c1ccc(OC)cc1 (stereo not given) | -0.3 | -4.8 | -12.8 | -13.6 | -11.0
CC(C)C(=O)Nc1cccc(NC(=S)NC(=O)c2ccccc2Cl)c1 | 1.1 | 1.9 | -16.6 | / | -6.0
COc1ccc(C(=O)Nc2ccc(S(=O)(=O)N3CCc4ccccc43)cc2)cc1 | -1.4 | 53.6* | -21.1 | / | -19.3
CCCCNC(=O)Cc1cc(=O)[nH]c(=O)[nH]1 | -0.4 | -7.4 | 7.1 | -19.7 | 0.0
C=CCn1c(SCc2cccc3ccccc23)nnc1-c1cccnc1 | -1.0 | 50.4* | 1.2 | / | -15.7
COc1cccc(Nc2nnc(SCC(=O)Nc3sccc3C(N)=O)s2)c1 | -0.9 | 65.0* | -8.0 | -16.9 | -30.9
COc1ccc(Nc2nc(N3CCCC3)nc3ccccc23)c(OC)c1 | 0.1 | 100.3* | -6.4 | -10.7 | 7.2
COc1ccc(-c2nc3c4ccccc4ccn3c2CN2CCCCC2)cc1OC | 0.2 | / | 9.4 | 10.4 | -11.9
Cc1c(Cl)cccc1NC(=S)NC1CCN(Cc2ccccc2)CC1 | 0.1 | 85.6* | -21.9 | -5.1 | -14.7
O=C(N/N=C/c1ccc2cccc(OCc3ccccc3)c2n1)c1ccc(Cl)cc1 | -3.1 | 68.4* | -7.1 | / | -5.8
CCN(CC#CCC(O)(c1ccccc1)C1CCCC1)C(C)C (stereo not given) | -1.1 | 67.5* | -4.9 | / | -2.8
CN1CCc2c(sc3c2c(=O)n(-c2ccccc2)c2nnc(SCc4ccccc4F)n32)C1 | / | / | / | -8.8 | /
OC(COC(c1ccccc1)c1ccccc1)CN1CCN(c2ccccn2)CC1 (stereo not given) | 1.0 | 3.9 | -17.8 | -5.5 | -7.9
CCNC(=S)NNC(=O)c1ccccc1Cl | -0.7 | 50.5* | -27.0 | -9.0 | -6.8
CCCNc1nc(Cl)nc(NC(C)(C)C)n1 | 0.8 | 5.7 | -1.6 | -14.5 | -17.7
CC(C)c1ccccc1NC(=O)COc1ccc(C(=O)NCCc2ccccc2)cc1 | 1.0 | 71.4* | 0.3 | -6.0 | -13.1
Nc1nc(N2CCCCC2)nc(N2CCCCC2)n1 | -0.5 | 7.1 | 5.8 | / | /
SMILES | S1P4 agonist | L major viab | S1P4 antag | S1P3 antag | Mdm2 ligase inh
Cc1cc(C)nc(NS(=O)(=O)c2ccc(NC(=O)c3cccs3)cc2)n1 | 0.5 | -2.6 | 2.9 | / | -8.4
C/C(=N/NC(=O)CNC(=O)COc1ccccc1)c1ccco1 | 1.2 | -0.8 | -10.8 | -4.8 | /
CCCCN(C)CCCNC(=O)c1ccc(N2CCCC2=O)cc1 | 1.2 | 51.3* | -2.1 | -5.8 | -20.3
O=S(=O)(Nc1nc2ccccc2nc1Nc1ccc2c(c1)OCCO2)c1cccs1 | 0.7 | 53.2* | -8.7 | -9.1 | -3.2
CCn1c2ccccc2c2nc3cc(OC)c(OC)cc3nc21 | 0.8 | 73.3* | 4.5 | 29.2 | -22.4
COCCN(CC(=O)NC1CCCCC1)C(=O)CSc1nc2ccccc2o1 | 0.6 | -10.2 | 2.6 | -14.7 | 8.9
C/C(=N\N=C(/N)SC1CC(=O)N(c2ccc(Br)cc2)C1=O)c1cccs1 (stereo not given) | 0.4 | 99.9* | -16.1 | / | 0.3
COc1ccc(C2C(C#N)=C(/N=C/N3CCN(C)CC3)OC3=C2C(=O)CC(C)(C)C3)cc1OC (stereo not given) | -1.1 | 63.9* | 3.9 | 8.0 | -14.8
CN(C)C(=O)N1CCN(C(=O)N2CCOCC2)CC1 | 0.4 | -4.6 | 3.5 | / | 7.0
CN(C)CCNc1ncnc2c1cnn2-c1ccc(Cl)cc1 | -1.3 | 98.4* | 15.4 | -6.3 | -21.1

High-throughput results from PubChem BioAssay.
